Test results from PMC3331960 (Nature chemical biology, 2012).
Several values for one entry are separate records, joined by “and”; a condition that tells them apart may be missing. Identical values can stand only once. Where no end group is shown, it is not given here. The star is where a group is joined. Biotin = O=C1N[C@H]2[C@H](CS[C@H]2CCCCC(=O)*)N1

Experiments:
TIR1-IAA7 DII = TIR1-IAA7 DII (Arabidopsis thaliana, UniProt Q38825+Q570C0, DEL96-243); experiment: Surface plasmon resonance, TIR1 over immobilized IAA7 DII peptide; format: binding; details: for TIR1 association with the DII peptide (SPR): co-injection of TIR1 with auxin, vs no auxin
TIR1-IAA7 interaction = molecular target: T1, TIR1-IAA7 interaction (Arabidopsis thaliana, UniProt Q38825+Q570C0); experiment: LexA yeast two-hybrid, auxin-induced TIR1-IAA7 interaction; format: cell-based; details: 50 μM auxins in selective media
T1 sequence (Q570C0 1-594): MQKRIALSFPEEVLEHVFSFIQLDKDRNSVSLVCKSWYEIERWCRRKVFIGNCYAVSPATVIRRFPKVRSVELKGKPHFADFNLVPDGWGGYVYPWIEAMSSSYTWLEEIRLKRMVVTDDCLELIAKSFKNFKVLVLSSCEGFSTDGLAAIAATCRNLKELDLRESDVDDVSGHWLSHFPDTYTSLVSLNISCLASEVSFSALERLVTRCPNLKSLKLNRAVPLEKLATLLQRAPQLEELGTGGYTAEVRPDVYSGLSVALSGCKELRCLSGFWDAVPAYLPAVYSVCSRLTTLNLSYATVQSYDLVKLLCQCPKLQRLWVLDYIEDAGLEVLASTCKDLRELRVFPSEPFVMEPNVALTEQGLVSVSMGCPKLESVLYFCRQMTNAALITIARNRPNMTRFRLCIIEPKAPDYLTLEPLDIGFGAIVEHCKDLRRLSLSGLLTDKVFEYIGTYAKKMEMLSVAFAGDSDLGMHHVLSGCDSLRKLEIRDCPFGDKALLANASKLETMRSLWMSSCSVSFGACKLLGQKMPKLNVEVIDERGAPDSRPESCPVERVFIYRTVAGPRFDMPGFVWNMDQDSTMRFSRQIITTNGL
T1 sequence (Q38825 1-243): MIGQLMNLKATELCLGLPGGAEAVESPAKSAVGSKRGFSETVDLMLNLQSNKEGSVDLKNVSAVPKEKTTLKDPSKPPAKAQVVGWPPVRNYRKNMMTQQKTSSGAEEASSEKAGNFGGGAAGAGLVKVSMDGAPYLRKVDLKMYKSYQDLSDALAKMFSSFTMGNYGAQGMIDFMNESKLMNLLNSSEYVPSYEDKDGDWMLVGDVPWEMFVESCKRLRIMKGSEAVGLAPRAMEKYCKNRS

AFB5-IAA7 DII = AFB5-IAA7 DII (Arabidopsis thaliana, UniProt Q38825+Q9LTX2, DEL96-243); experiment: Surface plasmon resonance, AFB5 over immobilized IAA7 DII peptide; format: binding; details: 50 μM picloram
TIR1-IAA7 = molecular target: T2, TIR1-IAA7 (Arabidopsis thaliana, UniProt Q38825+Q570C0); experiment: [3H]-IAA radioligand binding; details: Ki (Mean ± SEM), TIR1-IAA7, cold competitor vs [3H] IAA
T2 sequence (Q570C0 1-594): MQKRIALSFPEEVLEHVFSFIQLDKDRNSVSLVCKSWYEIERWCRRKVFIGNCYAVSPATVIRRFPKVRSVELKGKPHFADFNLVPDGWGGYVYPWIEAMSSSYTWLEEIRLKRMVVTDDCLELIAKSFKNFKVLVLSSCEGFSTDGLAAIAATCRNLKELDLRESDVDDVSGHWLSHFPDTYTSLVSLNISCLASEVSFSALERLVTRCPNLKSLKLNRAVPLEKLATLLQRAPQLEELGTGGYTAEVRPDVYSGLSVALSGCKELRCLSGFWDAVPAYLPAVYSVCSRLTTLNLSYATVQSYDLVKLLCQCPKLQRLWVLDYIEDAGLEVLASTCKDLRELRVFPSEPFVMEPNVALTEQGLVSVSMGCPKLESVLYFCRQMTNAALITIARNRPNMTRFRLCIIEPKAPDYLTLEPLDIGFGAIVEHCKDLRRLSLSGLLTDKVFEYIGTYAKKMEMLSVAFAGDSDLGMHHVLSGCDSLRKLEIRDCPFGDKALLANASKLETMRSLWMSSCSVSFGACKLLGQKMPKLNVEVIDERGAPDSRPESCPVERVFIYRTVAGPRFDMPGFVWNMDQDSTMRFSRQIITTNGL
T2 sequence (Q39255 1-160 partner): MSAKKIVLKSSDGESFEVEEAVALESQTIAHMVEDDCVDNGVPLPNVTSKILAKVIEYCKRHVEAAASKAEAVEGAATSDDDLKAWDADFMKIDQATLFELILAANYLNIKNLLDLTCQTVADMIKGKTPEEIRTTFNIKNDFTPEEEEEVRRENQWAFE
T2 sequence (Q38825 1-243): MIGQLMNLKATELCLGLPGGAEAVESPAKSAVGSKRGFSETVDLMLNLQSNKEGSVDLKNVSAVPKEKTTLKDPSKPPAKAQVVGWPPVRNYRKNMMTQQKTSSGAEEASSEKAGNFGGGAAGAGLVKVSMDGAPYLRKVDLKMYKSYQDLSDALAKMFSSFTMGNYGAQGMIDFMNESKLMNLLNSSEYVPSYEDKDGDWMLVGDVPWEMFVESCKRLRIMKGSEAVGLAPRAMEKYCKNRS
How it was run: (§1)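 ASK1-TIR1 or ASK1-AFB5 (0.44 μg, insect cells) with E. coli GST-IAA7 (1:10 molar), >1 h at 4°C in pH 8.0 Tris binding buffer. KD from [³H]-IAA saturation binding. Ki from competition with cold 1-NAA, 2,4-D or picloram against fixed [³H]-IAA (5–100 nM), fitted to a one-site competition model by nonlinear regression. Filter binding with scintillation read-out; triplicates.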

AFB5-IAA7 = AFB5-IAA7 (Arabidopsis thaliana, UniProt Q38825+Q9LTX2); experiment: [3H]-IAA radioligand binding; details: Ki (Mean ± SEM), AFB5-IAA7, cold competitor vs [3H] IAA
How it was run: as §1

TIR1-ASK1 complex = molecular target: T3, TIR1-ASK1 complex (Arabidopsis thaliana, UniProt Q570C0;Q39255); experiment: SPR
T3 sequence 1: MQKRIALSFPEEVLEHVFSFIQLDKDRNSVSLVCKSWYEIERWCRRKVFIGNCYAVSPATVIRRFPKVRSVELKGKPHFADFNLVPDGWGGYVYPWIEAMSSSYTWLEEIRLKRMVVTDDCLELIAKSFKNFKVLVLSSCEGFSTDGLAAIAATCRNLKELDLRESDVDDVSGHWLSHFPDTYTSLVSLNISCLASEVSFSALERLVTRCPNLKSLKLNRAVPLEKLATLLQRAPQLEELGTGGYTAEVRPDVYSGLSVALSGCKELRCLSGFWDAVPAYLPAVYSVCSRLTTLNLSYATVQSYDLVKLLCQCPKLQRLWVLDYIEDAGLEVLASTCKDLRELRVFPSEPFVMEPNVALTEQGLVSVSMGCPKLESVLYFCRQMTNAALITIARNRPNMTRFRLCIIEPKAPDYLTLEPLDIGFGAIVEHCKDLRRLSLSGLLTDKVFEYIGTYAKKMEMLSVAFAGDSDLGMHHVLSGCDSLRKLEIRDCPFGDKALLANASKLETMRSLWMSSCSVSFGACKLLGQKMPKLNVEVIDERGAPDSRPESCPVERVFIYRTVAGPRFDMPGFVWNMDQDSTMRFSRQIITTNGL
T3 sequence 2: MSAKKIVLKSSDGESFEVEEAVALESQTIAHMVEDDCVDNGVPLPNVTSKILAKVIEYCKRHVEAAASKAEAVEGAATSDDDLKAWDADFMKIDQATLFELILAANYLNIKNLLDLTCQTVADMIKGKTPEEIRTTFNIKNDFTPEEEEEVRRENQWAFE

O=C(O)Cc1cccc2ccccc12 [1-NAA, 1-naphthaleneacetic acid]
TIR1 association with the DII peptide (SPR) (TIR1-IAA7 DII): enhanced association with the peptide
TIR1-IAA7 interaction in yeast (β-galactosidase expression) (TIR1-IAA7 interaction): promoted TIR1-IAA7 interaction, but not to the same extent as IAA

Nc1c(Cl)c(Cl)nc(C(=O)O)c1Cl [picloram, 4-amino-3,5,6-trichloro-2-pyridinecarboxylic acid]
assembly of the AFB5-IAA7 complex (SPR) (AFB5-IAA7 DII): promotes rapid assembly
dissociation of the TIR1-IAA7 DII complex (SPR) (TIR1-IAA7 DII; 50 μM ligand concentration): rapid dissociation
TIR1 association with the DII peptide (SPR) (TIR1-IAA7 DII): enhanced association with the peptide
TIR1-IAA7 interaction in yeast (β-galactosidase expression) (TIR1-IAA7 interaction): promoted TIR1-IAA7 interaction, but not to the same extent as IAA
Ki (TIR1-IAA7): 3900 ± 910 nM
Ki (AFB5-IAA7): 54.9 nM and 54.7 nM

Biotin-AKAQVVGWPPVRNYRKN [Biotinylated DII IAA7 peptide (SPR)]
binding result (TIR1-ASK1 complex): binds
